Data as given in ChEMBL document CHEMBL5608193, “Discovery of bivalent small molecule degraders of cyclin-dependent kinase 7 (CDK7)” (Eur J Med Chem, 2024).
Active and inactive are the calls of the source. No cut-off for these calls is given here.

What was measured:
CDK7/Cyclin H/MNAT1 [1] = target: T1, CDK7/Cyclin H/MNAT1 (Homo sapiens, UniProt P50613); assay: Inhibition of CDK7/CycH/MNAT1 (unknown origin) assessed as change in TR-FRET ratio using Cdk7/9tide as substrate and ATP by in vitro Adapta Eu kinase assay; assay type: protein-complex assay
Outline: (§1)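 Adapta Eu kinase assay run at ThermoFisher on CDK7/Cyclin H/MNAT1 with ATP at Km.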

[2] = target: T2, von Hippel-Lindau disease tumor suppressor/Cyclin-dependent kinase 7 (Homo sapiens) (UniProt P50613+P40337); assay: PROTAC activity at CDK7/VHL in human Jurkat cells assessed as degradation of CDK7 at 1 uM measured after 16 hrs incubation by immunoblot analysis relative to control; assay type: cell-based
Outline: (§2)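 Jurkat cells given VHL-recruiting compounds at 0.1 or 1 μM for 16 h. RIPA lysis, BCA normalization, 4–20% SDS-PAGE, nitrocellulose transfer. CDK7 (1:1000) and β-actin probed overnight at 4 °C, IRDye secondaries, Odyssey detection. Quantified against control, mean ± SEM from three independent biological replicates.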

[3] = target: T2, von Hippel-Lindau disease tumor suppressor/Cyclin-dependent kinase 7 (Homo sapiens); assay: PROTAC activity at CDK7/VHL in human Jurkat cells assessed as degradation of CDK7 at 0.1 uM measured after 16 hrs incubation by immunoblot analysis relative to control; assay type: cell-based; outline: as §2
[4] = target: T3, Protein cereblon/Cyclin-dependent kinase 7 (Homo sapiens) (UniProt P50613+Q96SW2); assay: PROTAC activity at CDK7/CRBN in human Jurkat cells assessed as degradation of CDK7 at 0.1 uM measured after 16 hrs incubation by immunoblot analysis; assay type: cell-based
Outline: (§3)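 Jurkat cells exposed to CRBN-recruiting bivalent compounds at 0.1 or 1 μM for 16 h. Lysed in RIPA with protease/phosphatase inhibitors, BCA-normalized, run on 4–20% SDS-PAGE and blotted to nitrocellulose. Probed with anti-CDK7 (1:1000) and β-actin (1:5000) overnight at 4 °C, IRDye secondaries, near-infrared imaging.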

[5] = target: T3, Protein cereblon/Cyclin-dependent kinase 7 (Homo sapiens); assay: PROTAC activity at CDK7/CRBN in human Jurkat cells assessed as degradation of CDK7 at 1 uM measured after 16 hrs incubation by immunoblot analysis; assay type: cell-based; outline: as §3
CDK7/Cyclin H/MNAT1 [6] = target: T1, CDK7/Cyclin H/MNAT1; assay: Inhibition of recombinant GST-tagged CDK7/CycH/MAT1 (unknown origin) extracted from baculo-virus infected Sf9 insect cells assessed as inhibition constant using ATP containing 32P measured after 15 mins by Beckman liquid scintillation counter analysis; assay type: cell-free
A549 = assay: Antiproliferative activity against human A549 cells assessed as cell viability measured after 72 hrs by CellTiter-Glo assay; assay type: functional, cell-based; settings: A549, 72 h
Outline: (§4)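 Cells grown in RPMI 1640 with 10% heat-inactivated FBS and penicillin/streptomycin at 37 °C, 5% CO2, mycoplasma-negative. Seeded at 10^4/ml. Compounds dispensed digitally from 10 mM or 1 mM DMSO stocks, DMSO equalized, triplicate wells. After 72 h, CellTiter-Glo added for 10–15 min at room temperature and luminescence read.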

CDK7/Cyclin H/MNAT1 [7] = target: T1, CDK7/Cyclin H/MNAT1; assay: Inhibition of CDK7/CycH/MAT1 (unknown origin); parameters: species or system Sf9; outline: as §1
SU-DHL-5 = assay: Antiproliferative activity against human SU-DHL-5 cells assessed as cell viability measured after 72 hrs by CellTiter-Glo assay; assay type: functional, cell-based; settings: SU-DHL-5, 72 h; outline: as §4
Jurkat = assay: Antiproliferative activity against human Jurkat cells assessed as cell viability measured after 72 hrs by CellTiter-Glo assay; assay type: functional, cell-based; outline: as §4
MOLT-4 = assay: Antiproliferative activity against human MOLT-4 cells assessed as cell viability measured after 72 hrs by CellTiter-Glo assay; assay type: functional, cell-based; settings: MOLT-4, 72 h; outline: as §4
OVCAR-3 = assay: Antiproliferative activity against human OVCAR-3 cells assessed as cell viability measured after 72 hrs by CellTiter-Glo assay; assay type: functional, cell-based; settings: OVCAR-3, 72 h; outline: as §4

T2 sequence (P40337 whole entry, looked up): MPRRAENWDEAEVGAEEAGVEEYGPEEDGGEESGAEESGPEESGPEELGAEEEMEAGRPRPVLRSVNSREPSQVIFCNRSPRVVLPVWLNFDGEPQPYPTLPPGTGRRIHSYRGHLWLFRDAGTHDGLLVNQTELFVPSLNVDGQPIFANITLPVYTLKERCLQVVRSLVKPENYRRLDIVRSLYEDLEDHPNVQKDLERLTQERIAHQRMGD
T2 sequence (P50613 whole entry, looked up): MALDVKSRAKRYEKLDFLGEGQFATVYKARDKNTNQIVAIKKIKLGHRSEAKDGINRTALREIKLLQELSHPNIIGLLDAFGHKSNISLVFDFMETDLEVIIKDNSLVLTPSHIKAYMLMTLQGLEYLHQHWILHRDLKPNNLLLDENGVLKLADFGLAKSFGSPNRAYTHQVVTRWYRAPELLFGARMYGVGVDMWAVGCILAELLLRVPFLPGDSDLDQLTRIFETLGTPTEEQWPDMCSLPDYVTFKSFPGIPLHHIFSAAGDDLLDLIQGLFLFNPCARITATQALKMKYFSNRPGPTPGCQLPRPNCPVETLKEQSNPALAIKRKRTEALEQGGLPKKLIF
T1 sequence (P51946 whole entry): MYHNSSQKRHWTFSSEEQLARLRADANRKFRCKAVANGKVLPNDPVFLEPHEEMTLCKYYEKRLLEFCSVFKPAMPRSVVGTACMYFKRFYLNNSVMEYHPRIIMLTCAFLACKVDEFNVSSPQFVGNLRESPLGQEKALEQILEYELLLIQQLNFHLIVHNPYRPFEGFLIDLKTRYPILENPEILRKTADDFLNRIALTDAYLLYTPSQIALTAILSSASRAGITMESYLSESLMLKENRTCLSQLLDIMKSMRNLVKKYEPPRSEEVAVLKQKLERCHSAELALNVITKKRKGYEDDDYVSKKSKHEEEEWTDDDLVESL
T1 sequence (P50613 whole entry): as the sequence (P50613 whole entry, looked up) above
T1 sequence (P51948 whole entry, further chain): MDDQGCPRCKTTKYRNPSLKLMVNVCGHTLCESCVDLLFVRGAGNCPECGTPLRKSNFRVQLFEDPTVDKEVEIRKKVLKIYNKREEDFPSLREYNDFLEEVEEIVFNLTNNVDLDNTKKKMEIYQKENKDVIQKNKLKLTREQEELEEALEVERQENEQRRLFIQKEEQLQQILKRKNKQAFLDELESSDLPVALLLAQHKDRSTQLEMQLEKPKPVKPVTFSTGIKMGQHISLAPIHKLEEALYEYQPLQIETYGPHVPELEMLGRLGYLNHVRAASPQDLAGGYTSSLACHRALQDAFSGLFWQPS
T3 sequence (P50613 whole entry, looked up): as the sequence (P50613 whole entry, looked up) above
T3 sequence (Q96SW2 whole entry, looked up): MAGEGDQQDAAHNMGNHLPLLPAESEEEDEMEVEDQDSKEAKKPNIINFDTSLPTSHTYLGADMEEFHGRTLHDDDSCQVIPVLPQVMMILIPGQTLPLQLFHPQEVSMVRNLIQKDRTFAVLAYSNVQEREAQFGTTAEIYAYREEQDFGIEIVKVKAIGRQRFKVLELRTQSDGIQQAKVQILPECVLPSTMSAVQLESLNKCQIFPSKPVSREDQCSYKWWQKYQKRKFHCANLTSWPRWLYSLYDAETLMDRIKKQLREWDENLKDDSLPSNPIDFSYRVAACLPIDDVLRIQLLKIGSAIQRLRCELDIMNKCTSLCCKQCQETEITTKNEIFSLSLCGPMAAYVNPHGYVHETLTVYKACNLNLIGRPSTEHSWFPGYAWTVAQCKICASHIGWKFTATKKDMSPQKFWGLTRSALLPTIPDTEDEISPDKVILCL

Compound | IC50 (CDK7/Cyclin H/MNAT1 [1]) | Activity [2] | Activity [3] | Activity [4] | Activity [5] | also measured
Cc1ncsc1-c1ccc([C@H](C)NC(=O)[C@@H]2C[C@@H](O)CN2C(=O)[C@@H](NC(=O)CCCCCNC(=O)c2ccc(C(=O)Nc3n[nH]c4c3CN(C(=O)N[C@H](CN(C)C)c3ccccc3)C4(C)C)cc2)C(C)(C)C)cc1 | 8.1 nM | Active | Active | – | – | –
Cc1ncsc1-c1ccc([C@H](C)NC(=O)[C@@H]2C[C@@H](O)CN2C(=O)[C@@H](NC(=O)CCCCCc2ccc(C(=O)Nc3n[nH]c4c3CN(C(=O)N[C@H](CN(C)C)c3ccccc3)C4(C)C)cc2)C(C)(C)C)cc1 | – | Active | Active | – | – | –
CN(C)C[C@@H](NC(=O)N1Cc2c(NC(=O)c3ccc(C(=O)NCCOCCNc4cccc5c4C(=O)N(C4CCC(=O)NC4=O)C5=O)cc3)n[nH]c2C1(C)C)c1ccccc1 (some centres not stated) | 11.3 nM | – | – | inactive | inactive | –
Cc1ncsc1-c1ccc([C@H](C)NC(=O)[C@@H]2C[C@@H](O)CN2C(=O)[C@@H](NC(=O)CCCCOc2ccc(C(=O)Nc3n[nH]c4c3CN(C(=O)N[C@H](CN(C)C)c3ccccc3)C4(C)C)cc2)C(C)(C)C)cc1 | 12.6 nM | Active | Active | – | – | –
CN(C)C[C@@H](NC(=O)N1Cc2c(NC(=O)c3ccc(C(=O)NCCOCCOCCOCCNc4cccc5c4C(=O)N(C4CCC(=O)NC4=O)C5=O)cc3)n[nH]c2C1(C)C)c1ccccc1 (some centres not stated) | 17.7 nM | – | – | inactive | inactive | –
C=CC(=O)Nc1ccc(C(=O)Nc2n[nH]c3c2CN(C(=O)N[C@@H](CN(C)C)c2ccccc2)C3(C)C)cc1 | – | – | – | – | – | Ki (CDK7/Cyclin H/MNAT1 [6]): 2.2 nM
Cc1ncsc1-c1ccc([C@H](C)NC(=O)[C@@H]2C[C@@H](O)CN2C(=O)[C@@H](NC(=O)CCNC(=O)c2ccc(C(=O)Nc3n[nH]c4c3CN(C(=O)N[C@H](CN(C)C)c3ccccc3)C4(C)C)cc2)C(C)(C)C)cc1 | 8.7 nM | Active | Active | – | – | –
CN(C)C[C@@H](NC(=O)N1Cc2c(NC(=O)c3ccc(C(=O)NCCOCCOCCNc4cccc5c4C(=O)N(C4CCC(=O)NC4=O)C5=O)cc3)n[nH]c2C1(C)C)c1ccccc1 (some centres not stated) | 6.4 nM | – | – | inactive | inactive | –
CN(C)C[C@@H](NC(=O)N1Cc2c(NC(=O)c3ccc(C(=O)NCCCCCCCCOc4cccc5c4C(=O)N(C4CCC(=O)NC4=O)C5=O)cc3)n[nH]c2C1(C)C)c1ccccc1 (some centres not stated) | 34.4 nM | – | – | inactive | inactive | –
Cc1ncsc1-c1ccc([C@H](C)NC(=O)[C@@H]2C[C@@H](O)CN2C(=O)[C@@H](NC(=O)CCOCCNC(=O)c2ccc(C(=O)Nc3n[nH]c4c3CN(C(=O)N[C@H](CN(C)C)c3ccccc3)C4(C)C)cc2)C(C)(C)C)cc1 | 11.1 nM | Active | Active | – | – | –
CN(C)C[C@@H](NC(=O)N1Cc2c(NC(=O)c3ccc(C(=O)NCCCCCCNc4cccc5c4C(=O)N(C4CCC(=O)NC4=O)C5=O)cc3)n[nH]c2C1(C)C)c1ccccc1 (some centres not stated) | 9.4 nM | – | – | inactive | inactive | –
CCC(=O)Nc1ccc(C(=O)Nc2n[nH]c3c2CN(C(=O)N[C@@H](CN(C)C)c2ccccc2)C3(C)C)cc1 | – | – | – | – | – | IC50 (A549): 1630 nM; IC50 (CDK7/Cyclin H/MNAT1 [7]): 6.8 nM; IC50 (SU-DHL-5): 176 nM; IC50 (Jurkat): 1190 nM; IC50 (MOLT-4): 598 nM; IC50 (OVCAR-3): 896 nM
CN(C)C[C@@H](NC(=O)N1Cc2c(NC(=O)c3ccc(C(=O)NCCNc4cccc5c4C(=O)N(C4CCC(=O)NC4=O)C5=O)cc3)n[nH]c2C1(C)C)c1ccccc1 (some centres not stated) | 6.7 nM | – | – | inactive | inactive | –

Second part, led by results:

IC50 (CDK7/Cyclin H/MNAT1 [1]) | Activity [2] | Activity [3] | Activity [4] | Activity [5] | Compound | also measured
7.6 nM | Active | Active | – | – | Cc1ncsc1-c1ccc([C@H](C)NC(=O)[C@@H]2C[C@@H](O)CN2C(=O)[C@@H](NC(=O)CCOCCOCCNC(=O)c2ccc(C(=O)Nc3n[nH]c4c3CN(C(=O)N[C@H](CN(C)C)c3ccccc3)C4)cc2)C(C)(C)C)cc1 | –
13.3 nM | – | – | inactive | inactive | CN(C)C[C@@H](NC(=O)N1Cc2c(NC(=O)c3ccc(C(=O)NCCCCC#Cc4cccc5c4C(=O)N(C4CCC(=O)NC4=O)C5=O)cc3)n[nH]c2C1(C)C)c1ccccc1 (some centres not stated) | –
13.4 nM | Active | Active | – | – | Cc1ncsc1-c1ccc(CNC(=O)C2[C@@H](O)CCN2C(=O)C(NC(=O)C2(F)CC2)C(C)(C)C)c(OCCOCCOCCNC(=O)c2ccc(C(=O)Nc3n[nH]c4c3CN(C(=O)N[C@H](CN(C)C)c3ccccc3)C4(C)C)cc2)c1 (some centres not stated) | –
9.2 nM | – | – | inactive | inactive | CN(C)C[C@@H](NC(=O)N1Cc2c(NC(=O)c3ccc(C(=O)NCCCCCOc4cccc5c4C(=O)N(C4CCC(=O)NC4=O)C5=O)cc3)n[nH]c2C1(C)C)c1ccccc1 (some centres not stated) | –
8.6 nM | Active | Active | – | – | CC(=O)N[C@H](C(=O)N1C[C@H](O)C[C@H]1C(=O)N[C@@H](C)c1ccc(-c2scnc2C(=O)NCCCCCNC(=O)c2ccc(C(=O)Nc3n[nH]c4c3CN(C(=O)N[C@H](CN(C)C)c3ccccc3)C4(C)C)cc2)cc1)C(C)(C)C | –
5.6 nM | Active | Active | – | – | Cc1ncsc1-c1ccc([C@H](C)NC(=O)[C@@H]2C[C@@H](O)CN2C(=O)[C@@H](NC(=O)CCCNC(=O)c2ccc(C(=O)Nc3n[nH]c4c3CN(C(=O)N[C@H](CN(C)C)c3ccccc3)C4(C)C)cc2)C(C)(C)C)cc1 | –
